In ChEMBL document CHEMBL3102806, “1,2,4-Triazole/oxime hybrids as new strategy for nitric oxide donors: Synthesis, anti-inflammatory, ulceroginicity and antiproliferative activities” (Eur J Med Chem, 2014):

Experiments:
Type in all cases: functional
CAKI-1 = experiment: Growth inhibition of human CAKI-1 cells after 48 hrs by sulforhodamine B assay; settings: CAKI-1, 48 h
Outline: (§1)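 NCI full ~60 cell line panel. Five 10-fold concentrations from 10^-4 to 10^-8 M, 48 h continuous exposure, SRB protein read-out. Time-zero, control and treated absorbances give percentage growth. GI50 is the concentration where [(Ti−Tz)/(C−Tz)]×100 = 50; TGI is where Ti = Tz; LC50 is where [(Ti−Tz)/Tz]×100 = −50.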

PC-3 = experiment: Growth inhibition of human PC3 cells after 48 hrs by sulforhodamine B assay; settings: PC-3, 48 h
Outline: (§2)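 NCI 60-cell-line panel (nine tumour subpanels), five-dose format: 10-fold dilutions from 10^-4 to 10^-8 M, 48 h continuous exposure, SRB protein stain. Percent growth at each level is derived from time-zero, untreated control and treated absorbances. GI50 is the concentration where [(Ti−Tz)/(C−Tz)]×100 = 50. Values outside the tested range are reported as above or below the limit.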

MDA-MB-231 = experiment: Growth inhibition of human MDA-MB-231 cells after 48 hrs by sulforhodamine B assay; settings: MDA-MB-231, 48 h; outline: as §2
[1] = Growth inhibition of human NCI-ADR-RES cells after 48 hrs by sulforhodamine B assay; outline: as §2
U-251 = experiment: Growth inhibition of human U251 cells after 48 hrs by sulforhodamine B assay; settings: U-251, 48 h
Outline: (§3)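 NCI 60-cell-line panel, five-dose run at 10-fold dilutions from 10^-4 to 10^-8 M, 48 h continuous exposure. Viability by SRB protein stain. Percent growth is taken from time-zero, untreated-control and treated absorbances. GI50 is the concentration giving a 50% lower net protein increase than in control cells. TGI is taken at Ti = Tz, LC50 at a 50% loss of initial protein.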

COLO 205 = experiment: Growth inhibition of human COLO205 cells after 48 hrs by sulforhodamine B assay; settings: COLO 205, 48 h; outline: as §1
[2] = Growth inhibition of human OVCAR5 cells after 48 hrs by sulforhodamine B assay; settings: OVCAR-5, 48 h; outline: as §2
K562 = experiment: Growth inhibition of human K562 cells after 48 hrs by sulforhodamine B assay; settings: K562, 48 h; outline: as §1
RPMI-8226 = experiment: Growth inhibition of human RPMI8226 cells after 48 hrs by sulforhodamine B assay; settings: RPMI-8226, 48 h; outline: as §2
HCT-116 = experiment: Growth inhibition of human HCT116 cells after 48 hrs by sulforhodamine B assay; settings: HCT-116, 48 h; outline: as §1
Malme-3M = experiment: Growth inhibition of human MALME-3M cells after 48 hrs by sulforhodamine B assay; outline: as §2
[3] = Growth inhibition of human OVCAR4 cells after 48 hrs by sulforhodamine B assay; settings: OVCAR-4, 48 h; outline: as §2
[4] = Growth inhibition of human Hs 578T cells after 48 hrs by sulforhodamine B assay; outline: as §1
DU-145 = experiment: Growth inhibition of human DU145 cells after 48 hrs by sulforhodamine B assay; settings: DU-145, 48 h; outline: as §1
SK-MEL-5 = experiment: Growth inhibition of human SK-MEL-5 cells after 48 hrs by sulforhodamine B assay; settings: SK-MEL-5, 48 h; outline: as §3
OVCAR-3 = experiment: Growth inhibition of human OVCAR3 cells after 48 hrs by sulforhodamine B assay; settings: OVCAR-3, 48 h; outline: as §2
NCI-H226 = experiment: Growth inhibition of human NCI-H226 cells after 48 hrs by sulforhodamine B assay; settings: NCI-H226, 48 h; outline: as §2
T47D = experiment: Growth inhibition of human T47D cells after 48 hrs by sulforhodamine B assay; outline: as §3
MDA-MB-435 = experiment: Growth inhibition of human MDA-MB-435 cells after 48 hrs by sulforhodamine B assay; settings: MDA-MB-435, 48 h; outline: as §2
CCRF-CEM = experiment: Growth inhibition of human CCRF-CEM cells after 48 hrs by sulforhodamine B assay; outline: as §1
SW-620 = experiment: Growth inhibition of human SW620 cells after 48 hrs by sulforhodamine B assay; settings: SW-620, 48 h; outline: as §3
KM12 = experiment: Growth inhibition of human KM12 cells after 48 hrs by sulforhodamine B assay; settings: KM12, 48 h; outline: as §2
A498 = experiment: Growth inhibition of human A498 cells after 48 hrs by sulforhodamine B assay; settings: A498, 48 h; outline: as §1
SK-MEL-2 = experiment: Growth inhibition of human SK-MEL-2 cells after 48 hrs by sulforhodamine B assay; settings: SK-MEL-2, 48 h; outline: as §3
TK-10 = experiment: Growth inhibition of human TK10 cells after 48 hrs by sulforhodamine B assay; settings: TK-10, 48 h; outline: as §3
A549 = experiment: Growth inhibition of human A549/ATCC cells after 48 hrs by sulforhodamine B assay; settings: A549, 48 h; outline: as §1
NCI-H460 = experiment: Growth inhibition of human NCI-H460 cells after 48 hrs by sulforhodamine B assay; settings: NCI-H460, 48 h; outline: as §2
[5] = read-out: LC50 (the source's name)

What does the source list for `COc1ccc(-c2nnc(SCC(=O)Nc3ccc(/C(C)=N/O)cc3)n2-c2ccccc2)cc1OC`?
GI50 (CAKI-1): > 100 µM; TGI (CAKI-1): > 100 µM; CC50 (CAKI-1; [5]): > 100 µM; GI50 (PC-3): > 100 µM; TGI (PC-3): > 100 µM; CC50 (PC-3; [5]): > 100 µM; GI50 (MDA-MB-231): 4.26 µM; TGI (MDA-MB-231): 23.8 µM; CC50 (MDA-MB-231; [5]): > 100 µM; GI50 [1]: > 100 µM; TGI [1]: > 100 µM; CC50 [1, 5]: > 100 µM; GI50 (U-251): 3.62 µM; TGI (U-251): 19.6 µM; CC50 (U-251; [5]): > 100 µM; GI50 (COLO 205): > 100 µM; TGI (COLO 205): > 100 µM; CC50 (COLO 205; [5]): > 100 µM; GI50 [2]: > 100 µM; TGI [2]: > 100 µM; CC50 [2, 5]: > 100 µM; GI50 (K562): > 100 µM; TGI (K562): > 100 µM; CC50 (K562; [5]): > 100 µM; GI50 (RPMI-8226): > 100 µM; TGI (RPMI-8226): > 100 µM; CC50 (RPMI-8226; [5]): > 100 µM; GI50 (HCT-116): 11.3 µM; TGI (HCT-116): > 100 µM; CC50 (HCT-116; [5]): > 100 µM; GI50 (Malme-3M): 17.2 µM; TGI (Malme-3M): > 100 µM; CC50 (Malme-3M; [5]): > 100 µM; GI50 [3]: > 100 µM; TGI [3]: > 100 µM; CC50 [3, 5]: > 100 µM; GI50 [4]: 3.75 µM; TGI [4]: > 100 µM; CC50 [4, 5]: > 100 µM; GI50 (DU-145): 24.9 µM; TGI (DU-145): > 100 µM; CC50 (DU-145; [5]): > 100 µM; GI50 (SK-MEL-5): > 100 µM; TGI (SK-MEL-5): > 100 µM; CC50 (SK-MEL-5; [5]): > 100 µM; GI50 (OVCAR-3): 7.87 µM; TGI (OVCAR-3): > 100 µM; CC50 (OVCAR-3; [5]): > 100 µM; GI50 (NCI-H226): 7.28 µM; TGI (NCI-H226): > 100 µM; CC50 (NCI-H226; [5]): > 100 µM; GI50 (T47D): 9.45 µM; TGI (T47D): > 100 µM; CC50 (T47D; [5]): > 100 µM; GI50 (MDA-MB-435): > 100 µM; TGI (MDA-MB-435): > 100 µM; CC50 (MDA-MB-435; [5]): > 100 µM; GI50 (CCRF-CEM): > 100 µM; TGI (CCRF-CEM): > 100 µM; CC50 (CCRF-CEM; [5]): > 100 µM; GI50 (SW-620): > 100 µM; TGI (SW-620): > 100 µM; CC50 (SW-620; [5]): > 100 µM; GI50 (KM12): > 100 µM; TGI (KM12): > 100 µM; CC50 (KM12; [5]): > 100 µM; GI50 (A498): 2.72 µM; TGI (A498): 46.1 µM; CC50 (A498; [5]): > 100 µM; GI50 (SK-MEL-2): 5.04 µM; TGI (SK-MEL-2): 28.8 µM; CC50 (SK-MEL-2; [5]): > 100 µM; GI50 (TK-10): 11.3 µM; TGI (TK-10): 52.7 µM; CC50 (TK-10; [5]): > 100 µM; GI50 (A549): 9.73 µM; TGI (A549): > 100 µM; CC50 (A549; [5]): > 100 µM; GI50 (NCI-H460): > 100 µM; TGI (NCI-H460): > 100 µM; CC50 (NCI-H460; [5]): > 100 µM
